Measured values from paper PMC4690987 (Journal of Medicinal Chemistry, 2015).

Assays:
HIV-1 NL4-3 = test: HIV-1 entry assay; format: cell-based; conditions: TZM-bl cells, virus production at 31 h pi; 2 50–100 nM, AZT 0.5 μg/mL, DS 100 μg/mL
Outline: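 TZM-bl cells (HeLa stably expressing CD4, CCR5 and HIV-1 LTR-driven luciferase) were grown in DMEM/10% FBS. Cells were seeded at 1 × 10^4 per well and allowed to adhere overnight, then infected with HIV-1 NL4-3 at MOI 0.5 and kept at 37 °C. Test compound or reference agents were added at 0, 1 or 2 h pi. At 31 h cells were PBS-washed and virus production was read as LTR-luciferase RLU.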

HIV-1 NL4-3 strain [1] = test: Antiviral assay in HIV-1 infected TZM-bl cells; format: cell-based; conditions: for SI HIV-1 strain NL4-3: CC50 value/IC50 value; for IC50: read-out: IC50 HIV-1 strain NL4-3, MOI 0.5, 48 h, LTR-luciferase signal
Outline: (§1)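 TZM-bl cells (HeLa expressing CD4 and CCR5, with LTR-driven luciferase and β-galactosidase) were seeded at 1 ×10^4 cells/well in DMEM/10% FBS and left to adhere overnight. Cells were infected with HIV-1 NL4-3 or BaL at MOI 0.5, treated with serial dilutions of test compound, and incubated at 37 °C for 48 h. IC50 was taken as 50% inhibition of LTR-luciferase signal. CC50 came from parallel MTT on mock-infected cells. SI = CC50/IC50.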

HIV-1 NL4-3 strain [2] = conditions: previous work ref 27, 30; cited from earlier work
TZM-bl cells = conditions: values previously reported ref 27; cited from earlier work
LTR-IV G4 [3] = test: FRET melting assay; format: binding, HIV-1; conditions: for stabilization (ΔTm, FRET) at 4-fold c-exNDI:DNA molar ratio: 25 °C is the maximum increase measurable, data not shown; for difference in stabilization of LTR-IV G4s vs hTel G4: FRET, equimolar amounts
Outline: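 Oligonucleotide labelled with FAM at the 5′ end and TAMRA at the 3′ end, 0.25 μM, folded in lithium cacodylate buffer with 100 mM potassium, plus equimolar test compound. After equilibration at 4 °C, FAM emission was followed from 30 to 95 °C at 1 °C/min. Profiles were normalized, and Tm was the temperature at 0.5 normalized fluorescence.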

LTR-III G4 [4] = test: Circular dichroism; format: binding, HIV-1; conditions: 4:1 c-exNDI:DNA ratio, label-free oligonucleotide
Outline: (§2)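 Unlabelled oligonucleotide, final 4 μM, in 10 mM lithium cacodylate pH 7.4 with 100 mM KCl, annealed at 95 °C for 5 min, then cooled gradually to room temperature. Test compound added to a final 16 μM. CD spectra taken at 230–320 nm (5 mm cell, average of 2 scans, buffer-corrected) while heating 20–95 °C at 5 °C/min. Tm calculated by van't Hoff two-state fit.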

LTR-IV G4 [5] = test: Circular dichroism; format: binding, HIV-1; conditions: 4:1 c-exNDI:DNA ratio, label-free oligonucleotide
Outline: as §2

hTel G4 [6] = test: Circular dichroism; format: binding, human; conditions: 4:1 c-exNDI:DNA ratio, label-free oligonucleotide
Outline: as §2

[7] = test system: LTR-III, LTR-IV, and hTel templates; test: Taq polymerase stop assay; format: biochemical; conditions: 2 at 3.1–25.0 nM, K+ 100 mM
Outline: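 A 5′-end-labelled primer was annealed to each template in lithium cacodylate buffer, with or without 100 mM KCl, by heating to 95 °C for 5 min and cooling gradually to room temperature so the templates folded into G4. A template unable to form G4 served as a control. Taq extension was run with or without test compound, and polymerase stop regions were read from the products.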

LTR-III G4 [8] = test: ESI-MS competition assay; format: binding, HIV-1; conditions: 2-fold molar excess of compound
Outline: (§3)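 G4 oligonucleotides heat-denatured and folded overnight at room temperature in 10 mM KCl, 150 mM trimethylammonium acetate pH 6.8. Equimolar pairs of G4s incubated overnight at 4 °C with 2-fold excess test compound, then injected via HPLC into ESI-MS. Binding affinity = bound/(free + bound) ×100, from reconstructed-ion chromatogram areas. Bound includes one or two ligands; free includes K+ adducts.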

LTR-IV G4 [9] = test: ESI-MS competition assay; format: binding, HIV-1; conditions: 2-fold molar excess of compound
Outline: as §3

hTel G4 [10] = test: ESI-MS competition assay; format: binding, human; conditions: 2-fold molar excess of compound
Outline: as §3

c-kit2 G4 = test: ESI-MS competition assay; format: binding; conditions: 2-fold molar excess of compound
Outline: as §3

c-myc G4 = test: ESI-MS competition assay; format: binding; conditions: 2-fold molar excess of compound
Outline: as §3

LTR-III G4 [11] = test: SPR analysis; set-up: species or system HIV-1; conditions: read-out: KD LTR-III G4 (SPR); 25 °C, HEPES-KCl buffer, 1:1 binding model
Outline: (§4)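 5′-biotinylated oligonucleotides folded (95 °C for 5 min, cooled to room temperature), diluted to 30 nM and captured on a streptavidin chip to about 500 RU, with an empty reference cell. Running buffer was 0.01 M HEPES pH 7.4, 0.2 M KCl, 3 mM EDTA. Test compound run at 25–200 nM, 30 μL/min, with 280 s contact and 360 s dissociation. Surface regenerated with 10 mM glycine pH 2.0. Sensorgrams buffer-corrected and fitted to a 1:1 model. At least two independent runs, χ2 below 0.2.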

LTR-IV G4 [12] = test: SPR analysis; set-up: species or system HIV-1; conditions: read-out: KD LTR-IV G4 (SPR); 25 °C, HEPES-KCl buffer, 1:1 binding model
Outline: as §4

hTel G4 [13] = test: SPR analysis; set-up: species or system human; conditions: read-out: KD hTel G4 (SPR); 25 °C, HEPES-KCl buffer, 1:1 binding model
Outline: as §4

HIV-1 BaL strain = test: Antiviral assay in HIV-1 infected TZM-bl cells; format: cell-based; conditions: for SI HIV-1 strain BaL: CC50 value/IC50 value; for IC50: read-out: IC50 HIV-1 strain BaL, MOI 0.5, 48 h, LTR-luciferase signal
Outline: as §1

Cytotoxicity assay = format: cell-based; conditions: human, uninfected (mock-infected) TZM-bl cells
Outline: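 Run in parallel with the antiviral assay, under the same conditions but on uninfected TZM-bl cells (1 ×10^4 cells/well, seeded overnight, test compound in serial dilution, 37 °C, 48 h). Viability was read by MTT absorbance. CC50 was the concentration that reduced absorbance of mock-infected cells by 50%.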

HIV-1 LTR promoter = test: LTR-EGFP reporter assay in HeLa-Tat-III/LTR/d1EGFP cells; format: cell-based; conditions: noncytotoxic concentrations of 2 (62.5–250 nM), 48 h, FACS
wt LTR promoter = test: Luciferase reporter assay in 293T cells; format: cell-based, HIV-1; conditions: increasing amounts of 2, 24 h
Outline: (§5)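 HEK293T cells, 9 ×10^4 per well, transfected 24 h after seeding with 100 ng of a promoterless Luc2 vector carrying the wt or M4+5 (G4-abolishing double point mutant) HIV-1 LTR. Test compound added 1 h after transfection at various concentrations for 24 h. Luciferase activity measured. Cells lysed in RIPA, and signals normalized to total protein (BCA).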

[14] = test system: M4 + 5 mutant LTR promoter (non-G4-forming); test: Luciferase reporter assay in 293T cells; format: cell-based, HIV-1; conditions: increasing amounts of 2, 24 h
Outline: as §5

Row | Kd (LTR-IV G4 [12]) [nM] | IC50 (HIV-1 NL4-3 strain [1]) [nM] | SMILES | antiviral activity as a function of time of addition (0, 1, 2 h pi) (HIV-1 NL4-3) | SI HIV-1 strain NL4-3 (HIV-1 NL4-3 strain [1]) | stabilization (ΔTm, FRET) at 4-fold c-exNDI:DNA molar ratio (LTR-IV G4 [3]) | difference in stabilization of LTR-IV G4s vs hTel G4 (LTR-IV G4 [3]) [°C] | binding affinity LTR-III (LTR-III G4 [8]; competing G4s LTR-III/LTR-IV) | binding affinity LTR-III (LTR-III G4 [8]; competing G4s LTR-III/kit) | binding affinity LTR-III (LTR-III G4 [8]; competing G4s LTR-III/myc) | binding affinity LTR-IV (LTR-IV G4 [9]; competing G4s LTR-III/LTR-IV) | binding affinity LTR-IV (LTR-IV G4 [9]; competing G4s LTR-IV/hTel) | binding affinity LTR-IV (LTR-IV G4 [9]; competing G4s LTR-IV/kit) | binding affinity LTR-IV (LTR-IV G4 [9]; competing G4s LTR-IV/myc) | binding affinity cell G4 (hTel) (hTel G4 [10]; competing G4s LTR-III/hTel) | binding affinity cell G4 (hTel) (hTel G4 [10]; competing G4s LTR-IV/hTel) | binding affinity cell G4 (kit) (c-kit2 G4; competing G4s LTR-III/kit) | binding affinity cell G4 (kit) (c-kit2 G4; competing G4s LTR-IV/kit) | binding affinity cell G4 (myc) (c-myc G4; competing G4s LTR-III/myc) | binding affinity cell G4 (myc) (c-myc G4; competing G4s LTR-IV/myc) | CC50 (Cytotoxicity assay) [nM] | also measured
1 | 6.6 | 15.7 ± 2.1 | CN(C)CCCn1c(=O)c2cc(Br)c3c(=O)n(CCCN(C)C)c(=O)c4c5[nH]c6ccccc6[nH]c5c(c1=O)c2c34 [Compound 3] | – | – | above 25 °C | ≥ 6 | – | – | – | – | – | – | – | – | – | – | – | – | – | 343 ± 32.2 | SI HIV-1 strain BaL (HIV-1 BaL strain): 11; IC50 (HIV-1 BaL strain): 32.5 ± 7.1 nM
2 | 5.9 | 23 ± 1.3 | CN(C)CCCn1c(=O)c2cc(Br)c3c(=O)n(CCCN(C)C)c(=O)c4c5[nH]c6ccc([N+](=O)[O-])cc6[nH]c5c(c1=O)c2c34 [Compound 5] | – | – | – | – | – | – | – | – | – | – | – | – | – | – | – | – | – | 439 ± 10.7 | –

More lines, now with the values behind:

Row | SMILES | Kd (LTR-IV G4 [12]) [nM] | IC50 (HIV-1 NL4-3 strain [1]) [nM] | antiviral activity as a function of time of addition (0, 1, 2 h pi) (HIV-1 NL4-3) | SI HIV-1 strain NL4-3 (HIV-1 NL4-3 strain [1]) | stabilization (ΔTm, FRET) at 4-fold c-exNDI:DNA molar ratio (LTR-IV G4 [3]) | difference in stabilization of LTR-IV G4s vs hTel G4 (LTR-IV G4 [3]) [°C] | binding affinity LTR-III (LTR-III G4 [8]; competing G4s LTR-III/LTR-IV) | binding affinity LTR-III (LTR-III G4 [8]; competing G4s LTR-III/kit) | binding affinity LTR-III (LTR-III G4 [8]; competing G4s LTR-III/myc) | binding affinity LTR-IV (LTR-IV G4 [9]; competing G4s LTR-III/LTR-IV) | binding affinity LTR-IV (LTR-IV G4 [9]; competing G4s LTR-IV/hTel) | binding affinity LTR-IV (LTR-IV G4 [9]; competing G4s LTR-IV/kit) | binding affinity LTR-IV (LTR-IV G4 [9]; competing G4s LTR-IV/myc) | binding affinity cell G4 (hTel) (hTel G4 [10]; competing G4s LTR-III/hTel) | binding affinity cell G4 (hTel) (hTel G4 [10]; competing G4s LTR-IV/hTel) | binding affinity cell G4 (kit) (c-kit2 G4; competing G4s LTR-III/kit) | binding affinity cell G4 (kit) (c-kit2 G4; competing G4s LTR-IV/kit) | binding affinity cell G4 (myc) (c-myc G4; competing G4s LTR-III/myc) | binding affinity cell G4 (myc) (c-myc G4; competing G4s LTR-IV/myc) | CC50 (Cytotoxicity assay) [nM] | also measured
3 | Cc1cn([C@H]2C[C@H](N=[N+]=[N-])[C@@H](CO)O2)c(=O)[nH]c1=O [AZT, Zidovudine] | – | – | maintaining activity from 0 to 2 h pi | – | – | – | – | – | – | – | – | – | – | – | – | – | – | – | – | – | –
4 | CN(C)c1ccc(Nc2c3ccc(NC(=O)CCN4CCCC4)cc3nc3cc(NC(=O)CCN4CCCC4)ccc23)cc1.Cl.Cl.Cl [Compound 1, BRACO-19] | – | – | – | >3.5 | – | – | – | – | – | – | – | – | – | – | – | – | – | – | – | – | IC50 (virus production in infected cells) (HIV-1 NL4-3 strain [2]): low μM range; average selectivity index (SI) (HIV-1 NL4-3 strain [2]): 12; CC50 (TZM-bl cells): > 12000 nM
5 | CN(C)CCCn1c(=O)c2ccc3c(=O)n(CCCN(C)C)c(=O)c4c5[nH]c6ccccc6[nH]c5c(c1=O)c2c34 [Compound 2] | 6.1 | 13.2 ± 0.1 | No significant difference in the activity of the compound was observed at the tested times | 40 | above 25 °C | ≥ 6 | 71 | 33 | 39 | 25 | 52 | 25 | 25 | 10 | 25 | 12 | 9 | 45 | 44 | 532 ± 11.7 | stabilization of LTR-III G4 by CD (LTR-III G4 [4]): higher than 27 °C; stabilization of LTR-IV G4 by CD (LTR-IV G4 [5]): higher than 27 °C; stabilization of hTel G4 by CD (hTel G4 [6]): 19.9 °C; Taq polymerase stop site [7]: intense stop site at the most 3′ G tract in each G4-forming template; Kd (LTR-III G4 [11]): 3.2 nM; Kd (hTel G4 [13]): 13.1 nM; SI HIV-1 strain BaL (HIV-1 BaL strain): 14; IC50 (HIV-1 BaL strain): 36.2 ± 4.3 nM; inhibition of mean EGFP levels (LTR promoter activity) (HIV-1 LTR promoter): up to 60%; inhibition of wt LTR luciferase activity (wt LTR promoter): up to 65%; effect on non-G4-forming mutant LTR (M4 + 5) luciferase activity [14]: no effect
6 | CN(C)CCCn1c(=O)c2ccc3c(=O)n(CCCN(C)C)c(=O)c4c5[nH]c6cc([N+](=O)[O-])ccc6[nH]c5c(c1=O)c2c34 [Compound 4] | – | – | – | – | above 25 °C | – | 80 | 54 | 51 | 68 | 75 | 55 | 71 | 10 | 18 | 18 | 23 | 37 | 45 | 188 ± 4.08 | –
